The values that follow come from publication PMC2151523 (The Journal of General Physiology, 2006).

Molecules are shown by their SMILES. Values joined by “and” are separate entries in the source; they are usually repeats but may differ in a detail not shown here. Equal entries are not always repeated. Where two headings read alike, the source gives them in different places.

For experiment [1], the system named is CNGA1 channels. The note with it: cited from earlier work.
The target in experiment [2] is T1, bovine rod CNGA1 channels (Bos taurus, UniProt Q00194).
T1 sequence (Q00194 1-690): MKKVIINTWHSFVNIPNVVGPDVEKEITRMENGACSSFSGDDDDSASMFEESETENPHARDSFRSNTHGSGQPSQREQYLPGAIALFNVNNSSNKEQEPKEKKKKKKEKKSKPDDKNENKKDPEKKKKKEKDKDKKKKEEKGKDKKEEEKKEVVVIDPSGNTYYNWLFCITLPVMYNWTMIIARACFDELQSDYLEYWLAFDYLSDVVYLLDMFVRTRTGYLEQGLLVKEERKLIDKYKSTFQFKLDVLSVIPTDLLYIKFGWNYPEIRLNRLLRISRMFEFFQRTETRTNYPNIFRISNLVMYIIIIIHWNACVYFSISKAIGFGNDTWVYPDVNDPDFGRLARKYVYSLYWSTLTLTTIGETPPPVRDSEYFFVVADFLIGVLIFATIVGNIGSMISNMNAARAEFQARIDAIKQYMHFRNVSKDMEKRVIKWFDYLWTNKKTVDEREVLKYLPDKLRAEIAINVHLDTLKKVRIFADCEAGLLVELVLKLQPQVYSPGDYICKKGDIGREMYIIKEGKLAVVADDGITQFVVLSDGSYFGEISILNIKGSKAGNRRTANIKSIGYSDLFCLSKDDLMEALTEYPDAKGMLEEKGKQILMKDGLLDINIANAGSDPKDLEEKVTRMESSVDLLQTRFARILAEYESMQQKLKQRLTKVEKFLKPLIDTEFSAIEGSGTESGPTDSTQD
The experiment is classed as biochemical. Particulars: for δ (Woodhull fit, best-fit): four blockers in the same patch (Fig. 4 C). The essentials: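 Inside-out patches from HEK293 cells expressing bovine rod CNGA1. Bath and pipette solution: 160 mM NaCl, 1 mM EGTA, 1 mM EDTA, 10 mM HEPES, pH 7.4. Currents were elicited with 1 mM cGMP by steps from −80 to +80 mV in 20 mV increments from a 0 mV holding potential. Records without cGMP were subtracted, and blocker was added to the bath. Block was read 10–40 s after exchange, at the end of the +80 mV pulse. KD and n came from a Hill fit. δ came from Woodhull fits of per-voltage KD and was averaged over 10 patches. Comparisons were made in the same patch and bracketed by controls.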

In the next experiment the test system is Kv channels. Particulars: cysteine at valine of PVP region; ref Liu et al., 1997; cited from earlier work.
The subject of experiment [3] is 391C cysteine-less CNGA1 channels. The class given is biochemical, bovine. Particulars: for modification rate open state versus closed state: average rates (Fig. 11 D). The essentials:
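391C channels were expressed in Xenopus oocytes and recorded 3–5 d after cRNA injection. Solutions contained 120 mM NaCl, 1 mM EGTA, 1 mM EDTA, 10 mM HEPES, pH 7.4. MTS reagent was applied for 2 s at 0 mV, with 2 mM cGMP (open state) or without it (closed state). Current was then monitored by a 50-ms step to +80 mV in 2 mM cGMP. Each value is the mean of at least three experiments.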

The next experiment addresses T2, CNGA1 channel (Bos taurus, UniProt Q00194).
T2 sequence (Q00194 1-690): T1 sequence (Q00194 1-690)
Put plainly: Single channel recordings of blockade, inside-out patches. The class given is biochemical, bovine. Particulars: +70 mV, 2 mM cGMP. Summed up: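 Single-channel recordings were made in inside-out patches with 7–10 MΩ pipettes at +70 mV with saturating 2 mM cGMP. Signals were sampled at 20 kHz, Bessel-filtered at 5 kHz, then digitally filtered at 2 kHz. Amplitude histograms (40 s of record) were fitted with two Gaussians. Open dwell-time distributions were fitted with two exponentials. τ2 was normalised to its blocker-free value, and its dose response was fitted with a Hill equation.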

The subject of a further experiment is 391C CNGA1 channels. Put plainly: Cd2+ inhibition in the closed state and its slowing by blocker. The class given is biochemical, bovine.
In experiment [4] the test system is CNGA1 channels. Particulars: ref Flynn and Zagotta, 2001; cited from earlier work.
Where [5] appears, read: read-out: average KD0, 0 mV, average of several patches.
[6] abbreviates: 500 μM reagent, estimated from τ.

In the case of `Cc1cc(N)c2ccccc2[n+]1CCCCCCCCCC[n+]1c(C)cc(N)c2ccccc21` [dequalinium], in the experiment with CNGA1 channels [1] (ref Rosenbaum et al., 2004), the “apparent affinity for closed channels compared with open channels” value is “three- to fivefold”.
Consider `CCC[N+](CC)(CC)CC` [C3-TEA], for which, in experiment [2] (average of several patches), the “average δ” value was −0.40 ± 0.08. Further, the Kd in experiment [2] (setting [5]) is 31 mM.
For `CCCCCCCC[N+](CC)(CC)CC` [C8-TEA], the “δ (Woodhull fit, best-fit)” value in experiment [2] (1 mM cGMP) was −0.44 ± 0.02. Also, in experiment [2] (setting [5]), the Kd was found to be 0.9 ± 0.2 mM.
`C[N+](C)(C)CCSS(C)(=O)=O` [MTSET, trimethylammonium ethyl-MTS]: in the experiment on Kv channels, the “modification rate in the closed state” value was 1 M⁻¹ s⁻¹ and the “state-dependent accessibility (modification rate)” value is recorded as ~10^6 M^−1s^−1.
In the case of `CCCC[N+](CC)(CC)CC` [C4-TEA], the “average δ” value in experiment [2] (average of several patches) was −0.40 ± 0.03. The “δ (Woodhull fit, best-fit)” value in experiment [2] (1 mM cGMP) is given as −0.45 ± 0.02. Besides, the Kd in experiment [2] (setting [5]) was determined as 11 mM.
Turning to `CC[N+](CC)(CC)CCSS(C)(=O)=O` [MTSTEA], the “modification rate open state versus closed state” value in experiment [3] is on record as “three to seven”.
In the case of `CC[N+](CC)(CC)CCCSS(C)(=O)=O` [MTS-PtrEA], the “time constant τ of modification, open state” value in experiment [3] (500 μM reagent, 2 mM cGMP) stood at 5.7 ± 0.3 s. Besides, the “time constant τ of modification, closed state” value in experiment [3] (500 μM reagent, absence of cGMP) is reported as 27 ± 1 s. Further, in experiment [3] (setting [6]), the “modification rate, closed state” value was 74 M⁻¹ s⁻¹ and the “modification rate, open state” value was 351 M⁻¹ s⁻¹. For the same compound, the “modification rate open state versus closed state” value in experiment [3] is reported as “three to seven”.
On to `CCCCNc1ccc(C(=O)OCCN(C)C)cc1` [Tetracaine, tetracaine], for which the “apparent affinity in the closed state compared with the open state” value with CNGA1 channels [1] (ref Fodor et al., 1997b, Ghatpande et al., 2003) was ~10^3 times higher.
Consider `CCCCCC[N+](CC)(CC)CC` [C6-TEA, hexyltriethylammonium], for which the “average δ” value in experiment [2] (average of several patches) was −0.48 ± 0.02. The “δ (Woodhull fit, best-fit)” value in experiment [2] (1 mM cGMP) is given as −0.53 ± 0.02. The Kd in experiment [2] (setting [5]) was determined as 5 mM.
On to `CCCCCCCCCC[N+](CC)(CC)CC` [C10-TEA, decyltriethyl ammonium], for which the “amplitude for the open state” value at CNGA1 channel (5 μM blocker) is 2.317 ± 0.002 pA. Moreover, the “area of the nonconductive level in current histogram” value on CNGA1 channel (5 μM blocker, 5% without blocker) is on record as 26%. At CNGA1 channel (5 μM blocker, 95% without blocker), the “area of the open state in amplitude histogram” value is listed as 74%. At CNGA1 channel (25 μM blocker), the “open dwell-time fraction A1” value stood at 0.19 and the “open dwell-time fraction A2” value stood at 0.81. In addition, at CNGA1 channel (25 μM blocker, 0.7 ms in control), the “open dwell-time fast component τ1” value was ~0.7 ms and 0.6 ms. In addition, on CNGA1 channel (25 μM blocker, 12.2 ms in control), the “apparent mean open time of the main (slow) component, τ2” value was 3.74 ms and 3.7 ms. The “extent of blockade at subsaturating versus saturating cGMP” value in experiment [2] (5 μM blocker, +80 mV) is “Blockade was larger at subsaturating levels of cGMP”. Also, in experiment [2] (15 μM blocker, +80 mV, 16 mM agonist), the “blockade levels under saturating cGMP, cIMP or cAMP” value is “Blockade levels were larger for cIMP and cAMP”. This compound had a Hill coefficient n in experiment [2] (+80 mV, 1 mM cGMP, one patch (Fig. 2 A)) of 1.19 ± 0.04. For the same compound, the “δ (Woodhull fit, best-fit)” value in experiment [2] (1 mM cGMP) is listed as −0.44 ± 0.01. Besides, the Kd in experiment [2] (setting [5]) is 0.05 ± 0.01 mM. For the same compound, the Kd in experiment [2] (read-out: average KDc, four different patches) was determined as 0.0023 ± 0.0006 mM.
In the case of `[Cl][Cd][Cl]` [Cd^2+, CdCl2], in the experiment with 391C CNGA1 channels (6 μM Cd2+, no cGMP, no blocker), the “time constant τ of current inhibition by Cd2+, closed state” value is given as 2.64 ± 0.08 s. Also, the “effect on cysteine-less wild-type channels” value in the experiment on 391C CNGA1 channels (50 μM Cd2+, unpublished data) is reported as “no effect”. Moreover, in the experiment with 391C CNGA1 channels (unpublished data), the “recovery of current inhibition” value is listed as 20–40% and the “time course τ of recovery of current inhibition” value was about 100 s.
Turning to `CS(=O)(=O)SCCN` [MTSEA, amino ethyl-MTS], in the experiment on CNGA1 channels [4], the “modification rates in both closed and open state” value is listed as 10^3–10^4 M^−1s^−1.
For the compound `CCCCCCCCCC[N+](C)(C)C` [C10-TMA, decyl-trimethyl ammonium], the “difference in apparent affinity as compared with C10-TEA” value in experiment [2] (50 μM, +80 mV, 1 mM cGMP) was found to be 1.8 fold.
`CC[N+](CC)(CC)CC` [TEA, tetraethylammonium] registered a reduction in current in experiment [2] (5 mM blocker, +80 mV, 1 mM cGMP) of about 35%. The “average δ” value in experiment [2] (average of several patches) is on record as −0.31 ± 0.04. In addition, the Kd in experiment [2] (setting [5]) was 35 mM.
